# An excerpt weighted towards active compounds, which were near 1.5% of everything screened.
# NRP1-CendR mod: modulators of CendR peptide binding to human neuropilin-1; O14786; FAM-RPARPAR peptide binding to NRP-1, fluorescence polarization; inhibition, % at 25 µM; hit rate 0.85% among 360,000; AID 602438;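 active = inhibition or corrected inhibition above about 18%, plus a signal ratio from 0.5 to 1.5, limit read from the data, passing the limit was not always enough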
# MEX-5 binding: C. elegans MEX-5 TCR-2 RNA binding activity; activity score (negative = inhibition of binding), % at 10 µM; AID 1832; MEX-5/FITC-TCR2 RNA binding, fluorescence polarization; stronger effect = lower value; hit rate 0.38% among 300,000;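 active = inhibition past about -25% in most replicates, and total fluorescence under double the plate's negative control median, limit read from the data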;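 note: 0% = DMSO and -100% = 5 µM competing unlabeled TCR2 RNA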
# Target sequence (Q9XUB2 whole entry, looked up): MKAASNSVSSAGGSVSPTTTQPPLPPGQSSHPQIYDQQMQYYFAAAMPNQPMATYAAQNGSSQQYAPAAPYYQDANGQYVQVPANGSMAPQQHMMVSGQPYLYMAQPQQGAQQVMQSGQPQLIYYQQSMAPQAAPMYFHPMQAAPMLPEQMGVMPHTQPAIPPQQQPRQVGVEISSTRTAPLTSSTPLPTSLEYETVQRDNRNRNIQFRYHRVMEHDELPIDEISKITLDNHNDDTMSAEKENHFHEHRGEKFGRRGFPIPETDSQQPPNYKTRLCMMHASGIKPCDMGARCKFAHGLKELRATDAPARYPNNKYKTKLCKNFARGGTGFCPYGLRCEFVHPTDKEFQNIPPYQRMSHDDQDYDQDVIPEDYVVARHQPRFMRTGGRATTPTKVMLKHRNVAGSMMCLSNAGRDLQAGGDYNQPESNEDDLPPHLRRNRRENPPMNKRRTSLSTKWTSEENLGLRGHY
# DNA FID counter: counter-screen for HCV NS3 helicase inhibitors: DNA intercalator displacement; hit rate 0.17% among 290,000; inhibition, % at 7.9 µM; AID 1845; DNA fluorescent intercalator displacement, fluorescence; in the data active = inhibition above about 37%;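 note: 0% = vehicle and 100% = reference compound; higher means more ethidium bromide displaced from hairpin DNA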
# core dimer inh: blocks dimerization of HCV core protein. hit rate 0.33% among 300,000. inhibition, % at 5 µM. TR-FRET GST/Flag-core106 dimerization, 1536-well. AID 1899;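 active = inhibition above the mean of all tested compounds plus 3 SD, set per screening campaign, cut at about 45% in these data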
#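 Assay system: Tagged HCV core106 pair (GST and Flag) | Buffer or medium: KF-containing HEPES buffer, pH 7.45, DTT, CHAPS, BSA | Also added: Eu donor and XL665 acceptor anti-tag antibodies | Dosing: One concentration, 5 µM, in 0.5% DMSO | Timing: 4 h at 22.5 °C | Technique: TR-FRET 671 and 617 nm emission | Repeats: Singlicate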
# * marks the source's active call; other numbers are inactive results; ? = inconclusive; · = no result shown.
SMILES,NRP1-CendR mod,MEX-5 binding,DNA FID counter,core dimer inh
Cc1cc(C)cc(CC(=O)N2CCC2(C)C(=O)NS(=O)(=O)c2ccc(C(C)(C)C)cc2)c1 (stereo unspecified),-6.0,·,·,·
COc1ccccc1CCN=C(N)NS(=O)(=O)c1cccs1,0.7,-1.8,-3.0,-0.3
CCN1/C(=C2/SC(=S)N(NC(C)=O)C2=O)Sc2ccc(Cl)cc21,-26.8,-16.6,-15.6,3.0
CC(=N)c1c(O)cc(C)oc1=O,19.4*,·,·,·
O=c1oc2ccc(Cl)cc2nc1/C=C(\O)c1cccs1,-90.3,-66.6*,-1.9,-0.5
Cc1ccc(/C=c2/sc3n(c2=O)CCCN=3)o1,-13.5,-7.2,-2.6,-7.9
CC(C)(C)OC(=O)NC(Cc1ccccc1)C(=O)N1CCC(C(=O)NCC(=O)Nc2ccc(F)cc2)CC1 (stereo unspecified),-2.7,-56.5*,-59.7,3.7
COc1cc(/C=N/N2C(=O)CSC2=S)ccc1O,-78.4,-0.5,0.2,-13.9
CCOC(=O)Cc1csc(NC(=O)c2sc3nc4ccc(CC)cc4cc3c2N)n1,-129.1,-3.7,-13.4,0.4
O=C(N[C@@H](Cc1ccccc1)C(=O)OCc1ccccc1)c1nc[nH]c1C(=O)NC(c1ccccc1)c1ccccc1,27.2*,0.9,-9.6,2.4
CC(C)c1ccc(C2CC(=O)N3CN(C)CSC3=C2C#N)cc1 (stereo unspecified),-17.8,-0.6,-33.4,-2.9
O=c1oc2ccccc2cc1-c1csc(NN=C2CCCC2)n1,-13.2,-1.8,-3.3,1.3
N#C/C(=C(/O)c1ccco1)c1nc2ccccc2s1,-28.4,-2.8,-1.1,-8.3
COc1ccccc1Nc1nn2c(=O)c3ccc(C(=O)N4CCC(C)CC4)cc3nc2s1,24.6*,0.5,-17.2,12.4
Cc1ccc(NC(=O)C(C)N2C(=O)C3C4CC(C(Br)C4Br)C3C2=O)cc1 (stereo unspecified),31.9*,-1.2,-1.3,0.3
CC(=O)NC(c1ccccc1)c1nc(-c2ccc(C)c(C)c2)cs1 (stereo unspecified),8.9,·,·,·
CC(C)c1ccc(CN2CCC2(C)C(=O)Nc2cccc(Oc3ccccc3)c2)cc1 (stereo unspecified),3.8,·,·,·
COc1cc(O)c(C(CC(=O)N2CCOCC2)c2ccc3c(c2)OCO3)c(OC)c1 (stereo unspecified),27.6*,0.2,·,-14.8
CCOc1ccc(Cl)cc1S(=O)(=O)N1CCN(c2ccc(F)cc2)CC1,3.2,0.3,-18.5,7.8
CCN1CCN(C(c2cc3cccc(C)c3[nH]c2=O)c2nnnn2Cc2ccccc2)CC1 (stereo unspecified),38.9*,1.4,1.3,0.2
COc1ccc(CCn2c(C)ccc2C)cc1OC,·,2.3,-15.9,47.4*
Cc1csc(=O)n1CC(=O)OCC(=O)Nc1ccc(C(N)=O)cc1,-13.6,·,·,·
CC1=Nc2ccccc2/C1=C\c1nc(-c2ccc(F)cc2)oc1O,-23.2,-36.3*,-8.0,-2.2
COc1ccc(Cl)cc1NC(=O)c1cc(-c2ccco2)on1,-48.9,-2.7,-0.7,62.9*
C/C(=N\Nc1ccc(Cl)c(C(=O)O)c1)c1cccs1,-20.4,-4.3,-6.6,-5.8
SMILES,NRP1-CendR mod,MEX-5 binding,DNA FID counter,core dimer inh
CC(=O)Oc1cc2c(c3ccccc13)CCC2=O,30.9*,·,·,·
CC(CCc1ccccc1)NC(=O)COC(=O)C1CCC(C(C)(C)C)CC1 (stereo unspecified),31.6*,0.0,-20.3,0.7
CN1CCN(c2nc(-c3ccccc3)ncc2S(C)(=O)=O)CC1,16.6*,-0.3,-5.4,-14.7
O=C1OC=NC1=Cc1ccccc1,-34.1,·,·,·
COC(C[C@@H]1O[C@@H]1[C@H](O)[C@H](C)OCc1ccccc1)OC,19.1,1.7,·,·
Cc1ccccc1Nc1nn2c(=O)c3ccc(C(=O)N4CCCC(C)C4)cc3nc2s1 (stereo unspecified),-11.1,·,·,·
CCOC(=O)c1cnn(-c2nc(SC)nc3sc4c(c23)CCC4)c1N,7.2,1.3,0.0,79.9*
COc1ccc(/C=C/C(=O)NCC(=O)N/N=C/c2ccc(OC)cc2)cc1,19.8*,-1.1,-17.4,-9.1
OCCNc1ncnc2c1ncn2[C@H]1CN(Cc2ccc3c(c2)OCO3)C[C@@H](CO)O1,6.9,·,·,·
Cc1cccc(NC2=Nc3ccccc3N3C2=Nc2c(c(C)nn2-c2ccccc2)C3c2ccc(O)c(O)c2)c1 (stereo unspecified),-6.5,?,-7.4,46.0*
COc1cc(O)c(C(CC(=O)N2CCCCC2)c2ccc(N(C)C)cc2)c(OC)c1 (stereo unspecified),-4.9,3.9,·,·
Cc1ccccc1NC(=O)Cn1c(C)nc2ccc(N)cc2c1=O,24.3*,3.7,4.3,4.0
Cc1ncc(CO)c2c1Oc1nc(-c3ccccc3)nc(SCC(=O)N(C)c3ccccc3)c1C2,·,-0.8,-49.0,13.8
Cc1ccc(NS(=O)(=O)c2ccc(NS(=O)(=O)c3cccs3)cc2)cc1,-7.9,-0.4,-0.3,9.4
Oc1ccc(NC(=S)N=Nc2c(O)[nH]c3ccccc23)cc1,3.0,-25.9*,-2.1,-9.6
COc1ccccc1/C=N/NC(=O)CN(C1=NS(=O)(=O)c2ccccc21)c1ccccc1,26.3*,2.9,-16.5,16.9
S=C(NCC1CCCO1)Nc1ccccc1 (stereo unspecified),20.7*,-1.2,5.3,-6.1
CCOC(=O)[C@H]1[C@H]2COc3ccccc3[C@@H]2N2C(=O)[C@@H](C)NC(=O)[C@@]12C,28.1*,·,·,·
CCCNC(=O)OC1CC2CC1[C@H]1CCCCN1C2=O (stereo partly specified),-0.3,·,·,·
O=C(NCc1cccc(C(F)(F)F)c1)c1csc(COCCO)n1,0.9,·,·,·
CC(C)C[C@H]1CNC(=O)C(=O)N1C[C@H]1CCCN1C[C@H](CC(C)C)N1C[C@H](CC(C)C)N(CCc2ccccc2)C(=O)C1=O,-17.0,·,·,·
CC(C)[C@@H](COc1ccccc1)N1CCN(Cc2ccccc2)CCC1=O,12.3,0.4,-20.9,10.8
COc1cccc(NC(=O)CN(C)C(=O)CN2C(=O)NC(C)(c3ccc(C)cc3)C2=O)c1 (stereo unspecified),19.4*,·,·,·
CCn1c(SCC(=O)NCCc2ccccc2)nnc1-c1cccs1,4.3,2.1,-20.9,2.3
CC1(C(=O)NS(=O)(=O)c2ccc(F)cc2F)CCN1C(=O)C/C=C/c1ccccc1 (stereo unspecified),-3.4,·,·,·
C#CCN(C[C@@H]1[C@@H](OC(=O)NCc2ccccc2F)[C@@H](OC(=O)NCc2ccccc2F)Cn2c(=O)ccc(=O)n21)S(=O)(=O)c1ccc(C)cc1,-4.9,·,·,·
Cc1ccc(-n2ncc3c(=O)n(-c4cccc(C)c4)c(=O)[nH]c32)cc1,-4.8,·,·,·
Cc1cc(NC(=O)c2ccc(S(=O)(=O)N3CCc4ccccc43)cc2)no1,-6.3,0.5,-18.2,72.3*
Cc1cc(N2CCN(C)CC2)nc2ccc(NC(=S)N3CCN(c4ccc(F)cc4)CC3)cc12,-4.4,2.1,6.2,4.6
CCOC(=O)[C@]12CCC=C1N(Cc1ccc(Cl)cc1Cl)C(=O)[C@H](CC(=O)NCc1cccc3ccccc13)C2,-6.5,·,·,·
